From ChEMBL document CHEMBL1125416, “Synthesis and antiulcer activity of novel 5-(2-ethenyl substituted)-3(2H)-furanones” (1992)

What was measured:
Rattus norvegicus [1] = assay: Inhibition against ethanol-induced lesions which was administered after 1 hr at a oral dosing of 25 mg/kg in pylorus-ligated rat model; assay type: functional
Rattus norvegicus [2] = assay: Inhibition against ethanol-induced lesions which was administered after 1 hr at a oral dosing of 10 mg/kg in pylorus-ligated rat model; assay type: functional
Rattus norvegicus [3] = assay: Compound was tested for inhibition against ethanol-induced lesions which was administered after 1 hr of oral dosing in rat ethanol-necrosis model
Rattus norvegicus [4] = assay: Evaluated for the duration of cytoprotective effect, in Ethanol-Necrosis model, that causes inhibition of ulceration. Absolute ethanol was administered at 4 hr after dosing; assay type: functional; design: concentration or dose not given beside the values
Method in brief: (§1)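 Male Sprague-Dawley rats (180–210 g), fasted 18–24 h with water available, dosed orally with drug or vehicle 4, 6 or 8 h before absolute ethanol (1 mL per rat po). Rats killed 1 h after ethanol, stomachs kept moist with saline and scored blind by ulcer size (mm²) and number per size class. Percent inhibition is taken against the vehicle group mean score.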

Rattus norvegicus [5] = assay: Evaluated for the duration of cytoprotective effect, in Ethanol-Necrosis model, that causes inhibition of ulceration. Absolute ethanol was administered at 8 hr after dosing; assay type: functional; design: concentration or dose not given beside the values; method in brief: as §1
Rattus norvegicus [6] = assay: Compound was evaluated for the duration of cytoprotective effect, in Ethanol-Necrosis model, that causes inhibition of ulceration. Absolute ethanol was administered at 6 hr after dosing; assay type: functional; method in brief: as §1
Rattus norvegicus [7] = species on record: Rattus norvegicus; assay: Effective dose that inhibits formation of induced gastric lesions.; assay type: functional; details: Stomach
Method in brief: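 Male Sprague-Dawley rats (180–210 g), fasted 18–24 h with water allowed, dosed orally 1 h before absolute ethanol (1 mL/rat po) and killed 1 h later. Lesions scored blind by size (mm²) and number, expressed as % inhibition versus vehicle mean. Groups of ≥10 rats; Dunnett's test (p < 0.01).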

Rattus norvegicus [8] = assay: Inhibitory activity against ethanol-induced lesions, which was administered after 1 hr of oral dosing in pylorus-ligated rat model.; assay type: functional
Rattus norvegicus [9] = assay: Inhibitory activity In the indomethacin model at a dose of 111 mg/kg perorally; assay type: functional; details: route oral
Method in brief: (§2)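 In male Sprague-Dawley rats (120–170 g) fasted 18 h with water ad libitum, oral test compound was given 30 min before indomethacin (20 mg/kg po). Rats killed by cervical dislocation 4 h later; stomachs opened along the greater curvature, rinsed, and lesions graded by size and number. Percent inhibition versus control, ≥10 rats per group.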

Rattus norvegicus [10] = assay: Inhibitory activity In acidified aspirin model at a dose of 40 mg/kg perorally; assay type: functional; details: route oral
Method in brief: (§3)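 Male Sprague-Dawley rats (120–180 g), fasted 18–24 h with water ad libitum. Compound or vehicle given po (10 mL/kg) 30 min before acidified aspirin (aspirin powder in 0.35 M HCl, 5 mL/kg po). Stomachs excised 5 h after aspirin and graded by ulcer size and number. Percent inhibition versus vehicle, ≥10 rats per group.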

Rattus norvegicus [11] = species on record: Rattus norvegicus; assay: Inhibitory activity In acidified aspirin model; assay type: functional; method in brief: as §3
Rattus norvegicus [12] = assay: Compound was evaluated for the duration of cytoprotective effect, in Ethanol-Necrosis model, that causes inhibition of ulceration. Absolute ethanol was administered at 8 hr after dosing; assay type: functional; method in brief: as §1
Rattus norvegicus [13] = species on record: Rattus norvegicus; assay: Inhibitory activity In the indomethacin model.; assay type: functional; method in brief: as §2
Rattus norvegicus [14] = assay: Compound was tested for inhibition against ethanol-induced lesions which was administered after 1 hr of at a oral dosing of 25 mg/kg in pylorus-ligated rat model; assay type: functional
Rattus norvegicus [15] = assay: Inhibitory activity in the indomethacin model at a dose of 40 mg/kg perorally; assay type: functional; details: route oral; method in brief: as §2
Rattus norvegicus [16] = assay: Inhibitory activity In acidified aspirin model at a dose of 16 mg/kg perorally; assay type: functional; details: route oral; method in brief: as §3
Rattus norvegicus [17] = assay: Inhibitory activity In the indomethacin model at a dose of 120 mg/kg perorally; assay type: functional; details: route oral; method in brief: as §2
Rattus norvegicus [18] = assay: Inhibitory activity in acidified aspirin model at a dose of 50 mg/kg perorally; assay type: functional; details: route oral; method in brief: as §3

CC1(C)OC(/C=C/c2ccc(Cl)c(Cl)c2)=CC1=O
inhibition in vivo at 25 mg/kg (Rattus norvegicus [1]): 45%

CC1(C)OC(/C=C/c2cnccn2)=CC1=O
inhibition in vivo at 10 mg/kg (Rattus norvegicus [2]): 56%

CC1(C)OC(c2ccc(Br)cc2)=CC1=O
inhibition in vivo at 25 mg/kg (Rattus norvegicus [1]): 36%

C/C(=C\c1ccccc1)C1=CC(=O)C(C)(C)O1
inhibition in vivo at 10 mg/kg (Rattus norvegicus [2]): 0%

CC1(C)OC(/C=C/c2ccc(F)c(F)c2)=CC1=O
Inhibition (Rattus norvegicus [3]): 47%

CC1(c2ccc(F)cc2)OC(/C=C/c2ccsc2)=CC1=O (configuration not stated)
inhibition in vivo at 10 mg/kg (Rattus norvegicus [2]): 22%

CC1(C)OC(/C=C/C=C/c2ccc(Cl)cc2)=CC1=O
inhibition in vivo at 10 mg/kg (Rattus norvegicus [2]): 33%

CC1(C)OC(/C=C/c2ccc(F)cc2)=CC1=O
Inhibition (Rattus norvegicus [4]): 61%
Inhibition (Rattus norvegicus [5]): 25%
Inhibition (Rattus norvegicus [6]): 50%
ED50 (Rattus norvegicus [7]): 50 mg/kg
ED50 (Rattus norvegicus [8]): 11 mg/kg

CC1(c2ccccc2)OC(/C=C/c2ccsc2)=CC1=O (configuration not stated)
inhibition in vivo at 10 mg/kg (Rattus norvegicus [2]): 0%

CC1(C)OC(c2ccc(C(F)(F)F)cc2)=CC1=O
inhibition in vivo at 25 mg/kg (Rattus norvegicus [1]): 39%

CC1(c2ccccc2)OC(/C=C/c2cccnc2)=CC1=O (configuration not stated)
inhibition in vivo at 10 mg/kg (Rattus norvegicus [2]): 44%

CSc1ccc(/C=C/C2=CC(=O)C(C)(C)O2)cc1
inhibition in vivo at 25 mg/kg (Rattus norvegicus [1]): 5%

CC1(c2ccccc2)OC(/C=C/c2ccncc2)=CC1=O (configuration not stated)
Inhibition (Rattus norvegicus [4]): 31%
ED50 (Rattus norvegicus [7]): 24 mg/kg
ED50 (Rattus norvegicus [8]): 6 mg/kg

CC1(C)OC(/C=C/c2ccoc2)=CC1=O
inhibition in vivo at 10 mg/kg (Rattus norvegicus [2]): 32%

CC1(c2ccc(F)cc2)OC(/C=C/c2ccc(C#N)cc2)=CC1=O (configuration not stated)
inhibition in vivo at 10 mg/kg (Rattus norvegicus [2]): 1%

CC1(C)OC(c2ccccc2)=CC1=O
ED50 (Rattus norvegicus [8]): 19 mg/kg

CC1(C)OC(/C=C/c2ccc(Br)cc2)=CC1=O
ED50 (Rattus norvegicus [8]): 18 mg/kg

CC1(C)OC(/C=C/c2ccnc3ccccc23)=CC1=O
ED50 (Rattus norvegicus [8]): 2.5 mg/kg

CC1(c2ccccc2)OC(/C=C/c2ccccn2)=CC1=O (configuration not stated)
Inhibition (Rattus norvegicus [4]): 28%
ED50 (Rattus norvegicus [7]): 40 mg/kg
ED50 (Rattus norvegicus [8]): 5 mg/kg

CC1(C)OC(/C=C/c2ccccn2)=CC1=O
inhibition in vivo at 111 mg/kg (Rattus norvegicus [9]): 72%
Inhibition (Rattus norvegicus [4]): 67%
inhibition in vivo at 40 mg/kg (Rattus norvegicus [10]): 77%
Inhibition (Rattus norvegicus [5]): 76%
ED50 (Rattus norvegicus [7]): 40 mg/kg
ED50 (Rattus norvegicus [8]): 10 mg/kg

CC1(C)OC(c2ccc(Cl)cc2)=CC1=O
inhibition in vivo at 25 mg/kg (Rattus norvegicus [1]): 29%

CC1(C)OC(/C=C/c2ccc3ccccc3c2)=CC1=O
inhibition in vivo at 25 mg/kg (Rattus norvegicus [1]): 43%

CC1(C)OC(/C=C/c2ccc(S(C)(=O)=O)cc2)=CC1=O
inhibition in vivo at 25 mg/kg (Rattus norvegicus [1]): 56%

CC1(C)OC(/C=C/c2cccnc2)=CC1=O
Inhibition (Rattus norvegicus [4]): 43%
Inhibition (Rattus norvegicus [5]): 40%
Inhibition (Rattus norvegicus [6]): 60%
ED50 (Rattus norvegicus [7]): 40 mg/kg
ED50 (Rattus norvegicus [8]): 9 mg/kg

CC(=O)c1ccc2c(c1)C(=O)C1(CC1)O2 [SPIZOFURONE]
Inhibition (Rattus norvegicus [11]): 78%
Inhibition (Rattus norvegicus [12]): 0%
Inhibition (Rattus norvegicus [4]): 72%
Inhibition (Rattus norvegicus [6]): 44%
ED50 (Rattus norvegicus [7]): 100 mg/kg
Inhibition (Rattus norvegicus [13]): 95%
ED50 (Rattus norvegicus [8]): 10 mg/kg

CC1(C)OC(/C=C/c2ccc(Cl)cc2Cl)=CC1=O
inhibition in vivo at 25 mg/kg (Rattus norvegicus [1]): 20%

Cn1cccc1/C=C/C1=CC(=O)C(C)(C)O1
inhibition in vivo at 10 mg/kg (Rattus norvegicus [2]): 32%

CC1(C)OC(/C=C/c2ccccc2)=CC1=O
ED50 (Rattus norvegicus [8]): 17 mg/kg

CC1(C)OC(/C=C/c2ccncc2)=CC1=O
Inhibition (Rattus norvegicus [6]): 46%
ED50 (Rattus norvegicus [7]): 20 mg/kg
ED50 (Rattus norvegicus [8]): 4 mg/kg

CC1(C)OC(/C=C/c2cccs2)=CC1=O
inhibition in vivo at 25 mg/kg (Rattus norvegicus [14]): 1%

CC1(C)OC(/C=C/c2ccc(F)cc2F)=CC1=O
Inhibition (Rattus norvegicus [4]): 42%
ED50 (Rattus norvegicus [7]): 100 mg/kg
ED50 (Rattus norvegicus [8]): 11 mg/kg

CC1(C)OC(/C=C/c2ccsc2)=CC1=O
inhibition in vivo at 40 mg/kg (Rattus norvegicus [15]): 65%
Inhibition (Rattus norvegicus [5]): 62%
inhibition in vivo at 16 mg/kg (Rattus norvegicus [16]): 0%
ED50 (Rattus norvegicus [7]): 16 mg/kg
ED50 (Rattus norvegicus [8]): 4 mg/kg

CC1(C)OC(/C=C/c2cc(Cl)cc(Cl)c2)=CC1=O
inhibition in vivo at 25 mg/kg (Rattus norvegicus [1]): 63%

CC1(c2ccccc2)OC(/C=C/c2ccc(C#N)cc2)=CC1=O (configuration not stated)
inhibition in vivo at 10 mg/kg (Rattus norvegicus [2]): 4%

CC1(c2ccc(F)cc2)OC(/C=C/c2ccccn2)=CC1=O (configuration not stated)
ED50 (Rattus norvegicus [8]): 3.5 mg/kg

CC1(C)OC(/C=C/c2ccc(C(F)(F)F)cc2)=CC1=O
inhibition in vivo at 25 mg/kg (Rattus norvegicus [1]): 30%

CC1(C)OC(/C=C/c2cc3ccccc3s2)=CC1=O
inhibition in vivo at 10 mg/kg (Rattus norvegicus [2]): 17%

COc1ccc(C2=CC(=O)C(C)(C)O2)cc1
Inhibition (Rattus norvegicus [3]): 30%

CC1(C)OC(/C=C/c2cccc(C#N)c2)=CC1=O
inhibition in vivo at 10 mg/kg (Rattus norvegicus [2]): 68%

CC1(C)OC(/C=C/c2ccc(C#N)cc2)=CC1=O
Inhibition (Rattus norvegicus [5]): 66%
inhibition in vivo at 120 mg/kg (Rattus norvegicus [17]): 70%
ED50 (Rattus norvegicus [7]): 50 mg/kg
inhibition in vivo at 50 mg/kg (Rattus norvegicus [18]): 23%
ED50 (Rattus norvegicus [8]): 12 mg/kg

CC1(C)OC(/C=C/c2ccc(Cl)cc2)=CC1=O
Inhibition (Rattus norvegicus [4]): 51%
ED50 (Rattus norvegicus [7]): 40 mg/kg
